According to ChEMBL document CHEMBL1817602, “Synthesis of benzo[3,4]azepino[1,2-b]isoquinolin-9-ones from 3-arylisoquinolines via ring closing metathesis and evaluation of topoisomerase I inhibitory activity, cytotoxicity and docking study” (Bioorg Med Chem, 2011):
Activity calls are given as the source filed them. No cut-off for these calls is given here.

Tests used:
SK-MEL-2 = experiment: Cytotoxicity against human SK-MEL-2 cells after 48 hrs by MTT assay; assay type: functional, cell-based; details: SK-MEL-2, 48 h
How it was run: (§1)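 Cells seeded at 10^5 cells/mL in 100 µL RPMI-1640 with 10% FBS; compounds added at various concentrations after 24 h and incubated 48 h. MTT (5 mg/mL stock in PBS, 50 µL per well) was added for a further incubation. Medium was discarded, formazan dissolved in DMSO, and absorbance read at 540 nm.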

HCT-15 = experiment: Cytotoxicity against human HCT15 cells after 48 hrs by MTT assay; assay type: functional, cell-based; details: HCT-15, 48 h; how it was run: as §1
Bos taurus [1] = species on record: Bos taurus; experiment: Inhibition of calf thymus topoisomerase 1-mediated relaxation of supercoiled pBR322 DNA at 20 to 100 uM after 30 mins using ethidium bromide staining by UV-light transillumination analysis
How it was run: (§2)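 Plasmid pBR322 (200 ng) with 0.3 U calf thymus topo I, compound at final 20 or 100 μM, 37 °C for 30 min in relaxation buffer (35 mM Tris–HCl pH 8.0, 72 mM KCl, MgCl2, DTT, spermidine, 0.01% BSA). Stopped with SDS loading mix, run on 1% agarose in TBE for 10 h, stained with ethidium bromide (0.5 μg/mL), and UV-visualized and quantitated. Scored semiquantitatively against camptothecin.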

A549 = experiment: Cytotoxicity against human A549 cells after 48 hrs by MTT assay; assay type: functional, cell-based; details: A549, 48 h; how it was run: as §1
SK-OV-3 = experiment: Cytotoxicity against human SKOV3 cells after 48 hrs by MTT assay; assay type: functional, cell-based; details: SK-OV-3, 48 h; how it was run: as §1
Bos taurus [2] = species on record: Bos taurus; experiment: Inhibition of calf thymus topoisomerase 1-mediated relaxation of supercoiled pBR322 DNA at 20 to 100 uM after 30 mins using ethidium bromide staining by UV-light transillumination analysis relative to camptothecin; how it was run: as §2

O=c1c2ccccc2cc2n1CC=Cc1cc3c(cc1-2)OCO3
IC50 (SK-MEL-2): 28.6 µM
IC50 (HCT-15): 20.1 µM
inhibition (Bos taurus [1]): Active
IC50 (A549): 17.1 µM
IC50 (SK-OV-3): 29.1 µM

C=CCn1c(-c2cc3c(cc2C=O)OCO3)cc2ccccc2c1=O
IC50 (SK-MEL-2): > 100 µM
IC50 (HCT-15): 54.1 µM
inhibition (Bos taurus [1]): Active
IC50 (A549): 87.5 µM
IC50 (SK-OV-3): 56.9 µM

C=CCn1c(-c2cc3c(cc2COCOC)OCO3)cc2ccc(OC)c(OC)c2c1=O
IC50 (SK-MEL-2): 27.4 µM
IC50 (HCT-15): 28.2 µM
inhibition (Bos taurus [1]): inactive
IC50 (A549): 29.9 µM
IC50 (SK-OV-3): > 100 µM

COc1ccc2cc3n(c(=O)c2c1OC)CC=Cc1cc2c(cc1-3)OCO2
IC50 (SK-MEL-2): 2.54 µM
IC50 (HCT-15): 6.34 µM
inhibition (Bos taurus [1]): Active
IC50 (A549): 7.45 µM
IC50 (SK-OV-3): 2.8 µM

C=CCn1c(-c2cc(OC)c(OC)cc2C=C)cc2ccccc2c1=O
IC50 (SK-MEL-2): 47.7 µM
IC50 (HCT-15): 75.2 µM
inhibition (Bos taurus [1]): Active
IC50 (A549): 43.2 µM
IC50 (SK-OV-3): 35.5 µM

COCOCc1cc2c(cc1-c1cc3ccccc3c(=O)[nH]1)OCO2
IC50 (SK-MEL-2): 64.5 µM
IC50 (HCT-15): 13.1 µM
IC50 (A549): 7.93 µM
inhibition (Bos taurus [2]): Active
IC50 (SK-OV-3): 22.9 µM

C=CCn1c(-c2cc3c(cc2C=C)OCO3)cc2ccc(OC)c(OC)c2c1=O
IC50 (SK-MEL-2): > 100 µM
IC50 (HCT-15): > 100 µM
inhibition (Bos taurus [1]): inactive
IC50 (A549): > 100 µM
IC50 (SK-OV-3): > 100 µM

C=CCn1c(-c2ccc(OC)cc2COCOC)cc2ccccc2c1=O
IC50 (SK-MEL-2): 42.6 µM
IC50 (HCT-15): 27.8 µM
inhibition (Bos taurus [1]): Active
IC50 (A549): > 100 µM
IC50 (SK-OV-3): > 100 µM

COc1ccc2c(c1)C=CCn1c-2cc2ccccc2c1=O
IC50 (SK-MEL-2): 7.74 µM
IC50 (HCT-15): 12.6 µM
inhibition (Bos taurus [1]): Active
IC50 (A549): 6.48 µM
IC50 (SK-OV-3): 24.3 µM

C=CCn1c(-c2cc(OC)c(OC)cc2COCOC)cc2ccccc2c1=O
IC50 (SK-MEL-2): 75 µM
IC50 (HCT-15): 78.7 µM
inhibition (Bos taurus [1]): Active
IC50 (A549): 88.1 µM
IC50 (SK-OV-3): 37.7 µM

CC[C@@]1(O)C(=O)OCc2c1cc1n(c2=O)Cc2cc3ccccc3nc2-1 [CAMPTOTHECIN]
IC50 (SK-MEL-2): 7.86 µM
IC50 (HCT-15): 0.166 µM
inhibition (Bos taurus [1]): Active
IC50 (A549): 0.091 µM
IC50 (SK-OV-3): 2.54 µM

C=CCn1c(-c2ccc(OC)cc2C=C)cc2ccccc2c1=O
IC50 (SK-MEL-2): 11.6 µM
IC50 (HCT-15): 22.8 µM
inhibition (Bos taurus [1]): Active
IC50 (A549): 17.2 µM
IC50 (SK-OV-3): 43.8 µM

C=CCn1c(-c2ccc(OC)cc2C=O)cc2ccccc2c1=O
IC50 (SK-MEL-2): 88.9 µM
IC50 (HCT-15): 56.5 µM
inhibition (Bos taurus [1]): Active
IC50 (A549): 88.1 µM
IC50 (SK-OV-3): 65.5 µM

C=CCn1c(-c2cc3c(cc2C=O)OCO3)cc2ccc(OC)c(OC)c2c1=O
IC50 (SK-MEL-2): 71.2 µM
IC50 (HCT-15): 63.9 µM
inhibition (Bos taurus [1]): Active
IC50 (A549): 85.1 µM
IC50 (SK-OV-3): 61.7 µM

C=CCn1c(-c2cc3c(cc2COCOC)OCO3)cc2ccccc2c1=O
IC50 (SK-MEL-2): 15.4 µM
IC50 (HCT-15): 36.1 µM
inhibition (Bos taurus [1]): Active
IC50 (A549): 19.8 µM
IC50 (SK-OV-3): 29.5 µM

COCOCc1cc(OC)ccc1-c1cc2ccccc2c(=O)[nH]1
IC50 (SK-MEL-2): 97.6 µM
IC50 (HCT-15): 27.5 µM
inhibition (Bos taurus [1]): Active
IC50 (A549): 45.3 µM
IC50 (SK-OV-3): 75.5 µM

C=CCn1c(-c2cc3c(cc2C=C)OCO3)cc2ccccc2c1=O
IC50 (SK-MEL-2): 9.36 µM
IC50 (HCT-15): 11.2 µM
inhibition (Bos taurus [1]): Active
IC50 (A549): 19.3 µM
IC50 (SK-OV-3): 13.6 µM

COc1cc2c(cc1OC)-c1cc3ccccc3c(=O)n1CC=C2
IC50 (SK-MEL-2): 6.23 µM
IC50 (HCT-15): 21.3 µM
inhibition (Bos taurus [1]): Active
IC50 (A549): 14.8 µM
IC50 (SK-OV-3): 11 µM

COCOCc1cc(OC)c(OC)cc1-c1cc2ccccc2c(=O)[nH]1
IC50 (SK-MEL-2): 55.2 µM
IC50 (HCT-15): 73.7 µM
inhibition (Bos taurus [1]): Active
IC50 (A549): 85.1 µM
IC50 (SK-OV-3): 87.7 µM

C=CCn1c(-c2cc(OC)c(OC)cc2C=O)cc2ccccc2c1=O
IC50 (SK-MEL-2): 67.6 µM
IC50 (HCT-15): 77.5 µM
inhibition (Bos taurus [1]): Active
IC50 (A549): 76.3 µM
IC50 (SK-OV-3): 85.5 µM
